Assay results reported in ChEMBL document CHEMBL1268918, “1,3-Benzoxazole-4-carbonitrile as a novel antifungal scaffold of β-1,6-glucan synthesis inhibitors” (Bioorg Med Chem, 2010).
Converted amounts (≈) assume the structure as drawn. The source made the active and inactive calls. No cut-off for these calls is given here.

Key:
Candida albicans [1] = experiment: Antifungal activity against FLCZ-resistant Candida albicans ATCC MYA-573 assessed as concentration required to 80% growth inhibition using alamar blue staining after 18 to 72 hrs by microdilution method; type: functional
How it was run: (§1)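 Serial broth microdilution in YPD medium (1% yeast extract, 2% peptone, […]). Starting cell density (1 × 10³–1 × 10⁴ cells/mL) and incubation time (18–72 h) were set per strain by growth speed. MIC-1 is the lowest drug concentration giving 80% growth inhibition relative to the drug-free control.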

Candida albicans [2] = experiment: Antifungal activity against FLCZ-susceptible Candida albicans ATCC 90028 assessed as concentration required to 80% growth inhibition using alamar blue staining after 18 to 72 hrs by microdilution method; type: functional; how it was run: as §1
[3] = Solubility in water at pH 6.8; type: physicochemical
Pichia kudriavzevii [4] = experiment: Antifungal activity against Candida krusei ATCC 44507 assessed as concentration required to 80% growth inhibition using alamar blue staining after 18 to 72 hrs by microdilution method; type: functional
How it was run: (§2)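 Serial dilution in YPD medium (1% yeast extract, 2% peptone, […]), incubated at 37 °C. Inoculum was 1×10³–1×10⁴ cells/mL and incubation 18–72 h, both chosen per strain. MIC-1 is the lowest concentration giving 80% inhibition relative to a drug-free control.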

Candida tropicalis [5] = experiment: Antifungal activity against Candida tropicalis ATCC 44508 assessed as concentration required to 80% growth inhibition using alamar blue staining after 18 to 72 hrs by microdilution method; type: functional; how it was run: as §2
[6] = Octanol-phosphate buffer partition coefficient, log D of the compound at pH 7.4; type: physicochemical
How it was run: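 Compound was shaken 30 min in equal volumes of n-octanol and phosphate-buffered saline at pH 7.4, then centrifuged at 3000 rpm for 10 min. Each layer was assayed by LC/MS, and log D was taken from the partition ratio.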

Nakaseomyces glabratus [7] = experiment: Antifungal activity against Candida glabrata ATCC 48435 assessed as concentration required to 80% growth inhibition using alamar blue staining after 18 to 72 hrs by microdilution method; type: functional; how it was run: as §2
Nakaseomyces glabratus [8] = experiment: Antifungal activity against Candida glabrata ATCC 48435 assessed as concentration required to 50% growth inhibition using alamar blue staining after 18 to 72 hrs by microdilution method; type: functional
How it was run: (§3)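 Serial broth microdilution in RPMI 1640 with 0.165 M MOPS. Inoculum was 1×10³–1×10⁴ cells/mL and incubation ran 18–72 h, both set per strain by growth rate, at 30 °C. MIC-2 is the lowest drug concentration giving 50% growth inhibition versus a drug-free control.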

Candida tropicalis [9] = experiment: Antifungal activity against Candida tropicalis IAM 4965 assessed as concentration required to 50% growth inhibition using alamar blue staining after 18 to 72 hrs by microdilution method; type: functional; how it was run: as §3
Saccharomyces cerevisiae = experiment: Antifungal activity against Saccharomyces cerevisiae YPH500 assessed as concentration required to 50% growth inhibition using alamar blue staining after 18 to 72 hrs by microdilution method; type: functional; how it was run: as §3
Pichia kudriavzevii [10] = experiment: Antifungal activity against Candida krusei ATCC 44507 assessed as concentration required to 50% growth inhibition using alamar blue staining after 18 to 72 hrs by microdilution method; type: functional; how it was run: as §3
Candida albicans [11] = experiment: Antifungal activity against Candida albicans ATCC 24433 assessed as concentration required to 50% growth inhibition using alamar blue staining after 18 to 72 hrs by microdilution method; type: functional; how it was run: as §3
[12] = Metabolic stability in human liver microsomes at 1 uM after 30 mins; type: ADME, Microsome; details: read-out: Stability
How it was run: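 Compound was preincubated with human liver microsomes (0.5 mg/mL protein) in sodium phosphate buffer pH 7.4 for 20 min at 37 °C. NADPH started the reaction, and MeOH stopped it after 30 min. Samples were centrifuged at 4 °C, and parent loss was quantified by LC/MS/MS.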

Candida albicans [13] = experiment: Antifungal activity against FLCZ-susceptible Candida albicans ATCC 90028 assessed as reduction of mannan level up to 4 ug/ml after 3 hrs by [14C]-glucose incorporation assay; type: functional, organism-based
How it was run: (§4)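 Exponentially growing cells were suspended in RPMI 1640 to about 0.7 A595, then drug (0–4 µg/mL) and [14C]-glucose were added. Incubation was 3 h at 30 °C with occasional shaking. Cells were heated in 3% NaOH at 80 °C for 1 h. Mannan was taken from the supernatant by Fehling's reaction, and the insoluble residue was digested overnight with Zymolyase 100T. β-1,3-glucan counts were obtained as glucan minus β-1,6-glucan.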

Candida albicans [14] = experiment: Antifungal activity against FLCZ-susceptible Candida albicans ATCC 90028 assessed as reduction of chitin level up to 4 ug/ml after 3 hrs by [14C]-glucose incorporation assay; type: functional, organism-based; how it was run: as §4
Candida albicans [15] = experiment: Antifungal activity against FLCZ-susceptible Candida albicans ATCC 90028 assessed as reduction of beta-1,3-glucan level up to 4 ug/ml after 3 hrs by [14C]-glucose incorporation assay; type: functional, organism-based; how it was run: as §4
Candida albicans [16] = experiment: Antifungal activity against FLCZ-susceptible Candida albicans ATCC 90028 assessed as reduction of beta-1,6-glucan level after 3 hrs by [14C]-glucose incorporation assay; type: functional, organism-based
How it was run: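 Exponentially growing cells suspended in RPMI 1640 to absorbance ~0.7 at 595 nm; drug and [14C]-glucose added, incubated 30 °C with occasional shaking. After 3 h, cells heated in 3% NaOH at 80 °C for 1 h; mannan taken from supernatant by Fehling's reaction; insoluble residue digested with Zymolyase 100T overnight; radioactivity per fraction measured. Tested 0.016–4 µg/mL.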

Row | SMILES | MIC (Candida albicans [1]) [µg/mL] | MIC (Candida albicans [2]) [µg/mL] | solubility [3] [µg/mL] | MIC (Pichia kudriavzevii [4]) [µg/mL] | MIC (Candida tropicalis [5]; read-out: MIC) [µg/mL] | logD [6] | MIC (Nakaseomyces glabratus [7]) [µg/mL] | MIC (Nakaseomyces glabratus [8]) [µg/mL] | MIC (Candida tropicalis [9]) [µg/mL] | MIC (Saccharomyces cerevisiae) [µg/mL] | MIC (Pichia kudriavzevii [10]) [µg/mL] | MIC (Candida albicans [11]) [µg/mL] | remaining at 0.5 h, 1 µM [12] [%] | MIC (Candida tropicalis [5]) [µg/mL] | Activity (Candida albicans [13]) | Activity (Candida albicans [14]) | Activity (Candida albicans [15]) | Activity (Candida albicans [16])
1 | Cc1nc2c(C#N)c(C)c(-c3ccccc3)c(N3CC[C@H](N(C)C)C3)c2o1 | 2 (≈ 5.55 µM) | 2 (≈ 5.55 µM) | 120 (≈ 333 µM) | 4 (≈ 11.1 µM) | 0.25 (≈ 0.694 µM) | 3.3 | 0.25 (≈ 0.694 µM) |  |  |  |  |  |  |  |  |  |  | 
2 | OC(Cn1cncn1)(Cn1cncn1)c1ccc(F)cc1F [FLUCONAZOLE] | > 128 | 0.25 (≈ 0.816 µM) | > 2000 | 32 (≈ 104 µM) | 0.5 (≈ 1.63 µM) |  | 16 (≈ 52.2 µM) | 2 (≈ 6.53 µM) | 0.25 (≈ 0.816 µM) | 4 (≈ 13.1 µM) | 16 (≈ 52.2 µM) | 0.25 (≈ 0.816 µM) |  |  |  |  |  | 
3 | Cc1c(-c2ccccc2)c(N2CC[C@H](N(C)C)C2)c2oc(C(C)(C)C)nc2c1C#N.Cl | 0.125 | 0.063 | 5 | 2 | 0.032 | 4.6 | 0.063 | ≤ 0.016 | 0.063 | ≤ 0.016 | 4 | 4 | 6 |  |  |  |  | 
4 | CN(C)[C@H]1CCN(c2c(-c3ccccc3)cc(C#N)c3oc(C(C)(C)C)nc23)C1 |  |  |  |  |  |  |  | > 4 | > 4 | 4 (≈ 10.3 µM) | > 16 | > 4 |  |  |  |  |  | 
5 | Cc1c(C#N)c2c(c(N3CC[C@H](N(C)C)C3)c1-c1ccccc1)OCC(C(C)(C)C)=N2 |  |  | 56 (≈ 134 µM) |  |  | 4.4 |  | 8 (≈ 19.2 µM) | 16 (≈ 38.4 µM) | 8 (≈ 19.2 µM) | > 16 | > 16 |  |  |  |  |  | 
6 | CN(C)[C@H]1CCN(c2c(-c3ccccc3)c3c(c4nc(C5CC5)oc24)C(=O)OC3)C1 | 1 (≈ 2.48 µM) | 1 (≈ 2.48 µM) | 310 (≈ 768 µM) | 2 (≈ 4.96 µM) | 0.25 (≈ 0.62 µM) | 2.6 | 0.25 (≈ 0.62 µM) |  |  |  |  |  |  |  |  |  |  | 
7 | Cc1c(-c2ccccc2)c(N2CC[C@H](N(C)C)C2)c2oc(C3CCC3)nc2c1C#N | 0.125 (≈ 0.312 µM) | 0.063 (≈ 0.157 µM) | 7 (≈ 17.5 µM) | 0.5 (≈ 1.25 µM) |  | 4.5 |  |  |  |  |  |  |  | < 0.016 |  |  |  | 
8 | Cc1c(-c2ccccc2)c(N2CC[C@H](N(C)C)C2)c2[nH]c(C(C)(C)C)nc2c1C#N |  |  | 8 (≈ 19.9 µM) |  |  | 4.7 |  | 0.5 (≈ 1.25 µM) | 2 (≈ 4.98 µM) | 0.5 (≈ 1.25 µM) | > 16 | 4 (≈ 9.96 µM) | 21 |  |  |  |  | 
9 | CN(C)[C@H]1CCN(c2c(-c3ccccc3)cc(C#N)c3oc(C(C)(C)C)cc23)C1 |  |  | < 2 |  |  | 5.4 |  | > 4 | 4 (≈ 10.3 µM) | 2 (≈ 5.16 µM) | > 4 | > 4 | 20 |  |  |  |  | 
10 | Cc1c(-c2ccccc2)c(N2CC[C@H](N(C)C)C2)c2oc(N)nc2c1C#N | 2 (≈ 5.53 µM) | 1 (≈ 2.77 µM) | 18 (≈ 49.8 µM) | 2 (≈ 5.53 µM) | 0.5 (≈ 1.38 µM) | 3.3 | 0.125 (≈ 0.346 µM) |  |  |  |  |  |  |  |  |  |  | 
11 | Cc1c(-c2ccccc2)c(N2CC[C@H](N(C)C)C2)n2c(nc3ccccc32)c1C#N |  |  | 5 (≈ 12.6 µM) |  |  |  |  | 0.063 (≈ 0.159 µM) | 0.25 (≈ 0.632 µM) | 0.004 (≈ 0.0101 µM) | 0.125 (≈ 0.316 µM) | > 4 |  |  |  |  |  | 
12 | Cc1c(-c2ccccc2)c(N2CC[C@H](N(C)C)C2)c2oc(C3=CCCC3)nc2c1C#N | 4 (≈ 9.7 µM) | 4 (≈ 9.7 µM) | < 2 | 16 (≈ 38.8 µM) | 1 (≈ 2.42 µM) | 5.2 | 0.5 (≈ 1.21 µM) |  |  |  |  |  |  |  |  |  |  | 
13 | CN[C@H]1CCN(c2c(-c3ccccc3)c(C)c(C#N)c3nc(C(C)(C)C)oc23)C1.Cl | 0.25 | 0.25 | 120 | > 4 | 0.063 | 3.4 | 0.125 | 0.125 | 0.25 | 0.125 | > 16 | 16 | 54 |  | inactive | inactive | inactive | Dose-dependent effect
14 | Cc1c(-c2ccccc2)c(N2CC[C@H](N(C)C)C2)n2nc(C(C)(C)C)nc2c1C#N | 0.5 (≈ 1.24 µM) | 0.25 (≈ 0.621 µM) |  | 8 (≈ 19.9 µM) | 0.125 (≈ 0.311 µM) |  | 0.125 (≈ 0.311 µM) | 0.063 (≈ 0.157 µM) | 0.25 (≈ 0.621 µM) | 0.063 (≈ 0.157 µM) | > 4 | > 4 | 9 |  |  |  |  | 
15 | CN(C)[C@H]1CCN(c2c(-c3ccccc3)cc(C#N)c3nc(C(C)(C)C)oc23)C1 |  |  | 16 (≈ 41.2 µM) |  |  | 3.8 |  | 0.25 (≈ 0.643 µM) | 0.5 (≈ 1.29 µM) | 0.25 (≈ 0.643 µM) | 16 (≈ 41.2 µM) | 16 (≈ 41.2 µM) | 8 |  |  |  |  | 
16 | Cc1c(-c2ccccc2)c(N2CC[C@H](N(C)C)C2)c2oc(C3CCCC3)nc2c1C#N | 0.125 (≈ 0.302 µM) | 0.125 (≈ 0.302 µM) | < 2 | 2 (≈ 4.82 µM) | 0.063 (≈ 0.152 µM) | 4.9 | 0.032 (≈ 0.0772 µM) |  |  |  |  |  |  |  |  |  |  | 
17 | Cc1c(-c2ccccc2)c(N2CC[C@H](N(C)C)C2)c2oc(C3CC3)nc2c1C#N | 0.063 (≈ 0.163 µM) | 0.063 (≈ 0.163 µM) | 10 (≈ 25.9 µM) | 0.125 (≈ 0.323 µM) | 0.032 (≈ 0.0828 µM) | 3.9 | 0.032 (≈ 0.0828 µM) |  |  |  |  |  |  |  |  |  |  | 
